The source of these data is PMC12475083 (Scientific Reports, 2025).

One may read the IC50 as the concentration at which inhibition is half-maximal.

In the first assay the target is T1, hHDAC6 (Homo sapiens, UniProt Q9UBN7).
T1 sequence (Q9UBN7 1-1215): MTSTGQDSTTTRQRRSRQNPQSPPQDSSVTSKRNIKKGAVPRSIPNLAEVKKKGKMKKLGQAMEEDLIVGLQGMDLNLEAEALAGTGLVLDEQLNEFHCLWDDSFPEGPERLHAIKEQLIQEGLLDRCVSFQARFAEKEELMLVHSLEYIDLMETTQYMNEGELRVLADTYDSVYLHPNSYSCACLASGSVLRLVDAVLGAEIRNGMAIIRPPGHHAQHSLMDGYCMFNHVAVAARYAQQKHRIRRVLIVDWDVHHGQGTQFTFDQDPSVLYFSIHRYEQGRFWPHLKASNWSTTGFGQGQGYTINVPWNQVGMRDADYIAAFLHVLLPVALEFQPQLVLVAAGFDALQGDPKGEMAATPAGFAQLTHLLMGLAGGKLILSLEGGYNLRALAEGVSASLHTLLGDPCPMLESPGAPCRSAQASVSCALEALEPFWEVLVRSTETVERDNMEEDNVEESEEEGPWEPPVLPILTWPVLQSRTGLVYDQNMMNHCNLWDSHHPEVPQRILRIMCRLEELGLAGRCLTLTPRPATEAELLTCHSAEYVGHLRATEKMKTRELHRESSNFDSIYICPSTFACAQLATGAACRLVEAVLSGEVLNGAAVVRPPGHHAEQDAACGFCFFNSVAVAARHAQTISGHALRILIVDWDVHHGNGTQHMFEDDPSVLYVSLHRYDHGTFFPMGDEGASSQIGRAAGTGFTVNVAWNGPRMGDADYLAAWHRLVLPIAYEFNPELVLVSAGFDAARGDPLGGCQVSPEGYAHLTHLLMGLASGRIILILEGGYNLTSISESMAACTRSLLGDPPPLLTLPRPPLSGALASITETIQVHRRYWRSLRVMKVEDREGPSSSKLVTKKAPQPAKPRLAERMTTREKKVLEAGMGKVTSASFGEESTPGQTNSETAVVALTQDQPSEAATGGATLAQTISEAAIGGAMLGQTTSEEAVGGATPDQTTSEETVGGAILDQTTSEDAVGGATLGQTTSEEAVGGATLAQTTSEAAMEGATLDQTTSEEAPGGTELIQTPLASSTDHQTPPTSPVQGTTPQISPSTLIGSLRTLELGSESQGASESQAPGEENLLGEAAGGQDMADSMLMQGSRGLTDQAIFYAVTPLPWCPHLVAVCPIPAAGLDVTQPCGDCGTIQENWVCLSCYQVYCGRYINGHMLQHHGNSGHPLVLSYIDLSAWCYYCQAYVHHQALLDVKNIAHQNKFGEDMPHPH
Kind of assay: biochemical.
Settings: not given
`Cc1ccc(S(=O)(=O)n2cc(CNc3ccc(C(=O)NO)cc3)c3ccccc32)cc1` [Compound 2d, N-hydroxy-4-(((1-tosyl-1H-indol-3-yl)methyl)amino)benzamide]: the IC50 stood at 0.053 ± 0.005 µM.
Take `O=C(NO)c1ccc(NCc2cnc3ccccc3c2)cc1` [Compound 2f, N-hydroxy-4-((quinolin-3-ylmethyl)amino)benzamide]: the IC50 turned out to be 0.0025 ± 0.0003 µM.

The target in a further assay is T2, drHDAC10 (Danio rerio, UniProt F1QCV2).
T2 sequence (F1QCV2 1-675): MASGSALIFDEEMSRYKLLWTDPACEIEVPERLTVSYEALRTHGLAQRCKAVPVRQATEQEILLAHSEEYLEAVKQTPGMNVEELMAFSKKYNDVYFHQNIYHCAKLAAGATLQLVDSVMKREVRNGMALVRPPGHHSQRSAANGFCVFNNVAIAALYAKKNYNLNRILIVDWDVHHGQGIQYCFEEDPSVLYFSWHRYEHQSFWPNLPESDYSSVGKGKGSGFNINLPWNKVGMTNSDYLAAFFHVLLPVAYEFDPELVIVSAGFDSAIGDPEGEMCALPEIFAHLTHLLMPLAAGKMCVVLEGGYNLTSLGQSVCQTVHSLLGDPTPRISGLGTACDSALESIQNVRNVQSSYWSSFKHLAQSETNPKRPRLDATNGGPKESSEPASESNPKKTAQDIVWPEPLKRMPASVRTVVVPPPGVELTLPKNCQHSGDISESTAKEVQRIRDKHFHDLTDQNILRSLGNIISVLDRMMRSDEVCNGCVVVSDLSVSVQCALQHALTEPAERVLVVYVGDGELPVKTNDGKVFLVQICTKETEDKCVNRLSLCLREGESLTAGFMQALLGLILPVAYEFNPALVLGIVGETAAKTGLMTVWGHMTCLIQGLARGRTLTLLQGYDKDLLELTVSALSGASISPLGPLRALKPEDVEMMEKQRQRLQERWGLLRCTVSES
Kind of assay: Enzymatic in vitro HDAC10 inhibition assay. It is filed as biochemical, zebrafish.
Settings: not given
The essentials:
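Recombinant wild-type drHDAC10 (5 nM final) was preincubated 5 min with test compound at various concentrations in 20 mM HEPES pH 7.4 with 0.5 mg/mL BSA. The reaction was started with 50 µM Ac-spermidine-AMC and incubated 25 min at 25 °C. A stop solution containing 16 mM NDA derivatized the released primary amine. Fluorescence was read at λex 330 nm and λem 390 nm.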
In turn, `Cc1ccc(S(=O)(=O)n2cc(CNc3ccc(C(=O)NO)cc3)c3ccccc32)cc1` [Compound 2d, N-hydroxy-4-(((1-tosyl-1H-indol-3-yl)methyl)amino)benzamide] showed a half-maximal inhibitory concentration (IC50) of 0.29 ± 0.06 µM.
`O=C(NO)c1ccc(NCc2cnc3ccccc3c2)cc1` [Compound 2f, N-hydroxy-4-((quinolin-3-ylmethyl)amino)benzamide] yielded a concentration for half-maximal inhibition (IC50) of 0.11 ± 0.01 µM.

The subject of the next assay is Vero kidney cells. Nature of the assay: Cytotoxicity, WST-8 cell viability, non-cancer kidney cells. It is filed as cell-based. Particulars: Chlorocebus sabaeus, Vero, 48 h, read-out: Kidney cells IC50 Vero. The essentials:
(§1)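 Cells were seeded at 10,000 cells/well and grown for 24 h. Test compounds were dissolved in DMSO, diluted in medium and added at 80, 40, 20 and 10 µM. Cells were then incubated for 48 h. Viability was read with WST-8 plus 1-methoxy PMS as formazan absorbance at 450 nm. Controls were doxorubicin (positive) and 0.25% DMSO (vehicle). IC50 came from concentration-response curves, mean ± SD (n = 3).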
Turning to `Cc1ccc(S(=O)(=O)n2cc(CNc3ccc(C(=O)NO)cc3)c3ccccc32)cc1` [Compound 2d, N-hydroxy-4-(((1-tosyl-1H-indol-3-yl)methyl)amino)benzamide], the IC50 was 50.5 ± 9.74 µM.
Still for that read-out and setting: the value for `O=C(NO)c1ccc(NCc2cnc3ccccc3c2)cc1` [Compound 2f, N-hydroxy-4-((quinolin-3-ylmethyl)amino)benzamide] was 3.92 ± 0.24 µM.

A further assay relates to BT-549 (breast carcinoma). Nature of the assay: Cytotoxicity, WST-8 cell viability. To be noted: Homo sapiens, BT-549, 48 h, read-out: Cancer cell lines IC50 BT-549. It is filed as cell-based, human. The essentials: as §1
(Tetrazolium dyes change colour on reduction, which living cells bring about.)
Regarding `Cc1ccc(S(=O)(=O)n2cc(CNc3ccc(C(=O)NO)cc3)c3ccccc32)cc1` [Compound 2d, N-hydroxy-4-(((1-tosyl-1H-indol-3-yl)methyl)amino)benzamide], the half-maximal inhibitory concentration (IC50) came out at 11.4 ± 0.16 µM.
The same measure, in the same setting: next, `O=C(NO)c1ccc(NCc2cnc3ccccc3c2)cc1` [Compound 2f, N-hydroxy-4-((quinolin-3-ylmethyl)amino)benzamide]: 14.8 ± 2.65 µM.

Another assay concerns SK-OV-3 (ovarian carcinoma). Kind of assay: Cytotoxicity, WST-8 cell viability. It is filed as cell-based, human. Particulars: Homo sapiens, SK-OV-3, 48 h, read-out: Cancer cell lines IC50 SK-OV-3. The gist of the method: as §1
Regarding `Cc1ccc(S(=O)(=O)n2cc(CNc3ccc(C(=O)NO)cc3)c3ccccc32)cc1` [Compound 2d, N-hydroxy-4-(((1-tosyl-1H-indol-3-yl)methyl)amino)benzamide], the IC50 came out at 12.6 ± 0.98 µM.
Same read-out and setting: next, `O=C(NO)c1ccc(NCc2cnc3ccccc3c2)cc1` [Compound 2f, N-hydroxy-4-((quinolin-3-ylmethyl)amino)benzamide]: 10.9 ± 2.89 µM.

For the next assay, the target named is T3, hHDAC8 (Homo sapiens, UniProt Q9BY41).
T3 sequence (Q9BY41 1-377): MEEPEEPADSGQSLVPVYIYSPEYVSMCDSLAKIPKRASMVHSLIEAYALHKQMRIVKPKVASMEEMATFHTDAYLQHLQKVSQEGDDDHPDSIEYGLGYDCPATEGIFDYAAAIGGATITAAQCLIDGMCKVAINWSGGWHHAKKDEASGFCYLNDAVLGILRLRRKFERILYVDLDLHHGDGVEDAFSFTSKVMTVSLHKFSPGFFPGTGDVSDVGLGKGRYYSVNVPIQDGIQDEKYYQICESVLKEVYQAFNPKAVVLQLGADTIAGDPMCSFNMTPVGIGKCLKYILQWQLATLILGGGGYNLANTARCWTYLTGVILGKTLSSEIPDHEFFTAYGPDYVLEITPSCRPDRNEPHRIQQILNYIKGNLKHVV
Nature of the assay: biochemical. Type of assay: biochemical.
Settings: not given
For `O=C(NO)c1ccc(NCc2cnc3ccccc3c2)cc1` [Compound 2f, N-hydroxy-4-((quinolin-3-ylmethyl)amino)benzamide], the concentration for half-maximal inhibition (IC50) was 0.21 ± 0.01 µM.

The assay is the same for the next values; noted with them: inhibitor at 1 µM.
`Cc1ccc(S(=O)(=O)n2cc(CNc3ccc(C(=O)NO)cc3)c3ccccc32)cc1` [Compound 2d, N-hydroxy-4-(((1-tosyl-1H-indol-3-yl)methyl)amino)benzamide]: the “hHDAC8 % @1 µM” value turned out to be 49.2%.

Staying with this assay, now noted: inhibitor at 10 µM.
With `Cc1ccc(S(=O)(=O)n2cc(CNc3ccc(C(=O)NO)cc3)c3ccccc32)cc1` [Compound 2d, N-hydroxy-4-(((1-tosyl-1H-indol-3-yl)methyl)amino)benzamide], the “hHDAC8 % @10 µM” value is 98.9%.

The target of another assay is hHDAC1 (Homo sapiens, UniProt Q13547). Kind of assay: biochemical. Type of assay: biochemical. Particulars: inhibitor at 1 µM.
hHDAC1, sequence (Q13547 whole entry): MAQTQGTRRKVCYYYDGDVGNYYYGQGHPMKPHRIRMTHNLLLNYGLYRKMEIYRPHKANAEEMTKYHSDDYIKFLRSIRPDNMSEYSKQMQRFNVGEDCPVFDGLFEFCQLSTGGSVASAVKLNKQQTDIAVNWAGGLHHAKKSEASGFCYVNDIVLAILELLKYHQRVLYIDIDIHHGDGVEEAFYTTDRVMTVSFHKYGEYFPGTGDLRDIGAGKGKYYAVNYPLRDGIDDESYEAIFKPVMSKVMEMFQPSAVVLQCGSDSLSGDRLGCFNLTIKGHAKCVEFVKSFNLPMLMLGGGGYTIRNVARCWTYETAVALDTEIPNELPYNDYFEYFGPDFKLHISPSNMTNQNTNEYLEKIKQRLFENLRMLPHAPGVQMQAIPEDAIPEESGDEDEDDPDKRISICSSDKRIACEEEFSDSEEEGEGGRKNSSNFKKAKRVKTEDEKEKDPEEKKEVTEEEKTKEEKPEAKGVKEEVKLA
Turning to `Cc1ccc(S(=O)(=O)n2cc(CNc3ccc(C(=O)NO)cc3)c3ccccc32)cc1` [Compound 2d, N-hydroxy-4-(((1-tosyl-1H-indol-3-yl)methyl)amino)benzamide], the “hHDAC1 % @1 µM” value is 1.3%.

The same assay, now with this note: inhibitor at 10 µM.
With `Cc1ccc(S(=O)(=O)n2cc(CNc3ccc(C(=O)NO)cc3)c3ccccc32)cc1` [Compound 2d, N-hydroxy-4-(((1-tosyl-1H-indol-3-yl)methyl)amino)benzamide], the “hHDAC1 % @10 µM” value turned out to be 38.9%.

The next assay relates to SK-MEL (melanoma). Nature of the assay: Cytotoxicity, WST-8 cell viability. It is filed as cell-based, human. To be noted: Homo sapiens, 48 h, read-out: Cancer cell lines IC50 SK-MEL. The gist of the method: as §1
For `Cc1ccc(S(=O)(=O)n2cc(CNc3ccc(C(=O)NO)cc3)c3ccccc32)cc1` [Compound 2d, N-hydroxy-4-(((1-tosyl-1H-indol-3-yl)methyl)amino)benzamide], the IC50 was 8.38 ± 2.11 µM.
Still for that read-out and setting: next, `O=C(NO)c1ccc(NCc2cnc3ccccc3c2)cc1` [Compound 2f, N-hydroxy-4-((quinolin-3-ylmethyl)amino)benzamide]: 15.2 ± 1.21 µM.

The test system of a further assay is KB (epidermal carcinoma). Kind of assay: Cytotoxicity, WST-8 cell viability. Type of assay: cell-based, human. Particulars: Homo sapiens, 48 h, read-out: Cancer cell lines IC50 KB. The essentials: as §1
For the compound `Cc1ccc(S(=O)(=O)n2cc(CNc3ccc(C(=O)NO)cc3)c3ccccc32)cc1` [Compound 2d, N-hydroxy-4-(((1-tosyl-1H-indol-3-yl)methyl)amino)benzamide], the IC50 was determined as 13.3 ± 0.33 µM.
The same measure, in the same setting: next, `O=C(NO)c1ccc(NCc2cnc3ccccc3c2)cc1` [Compound 2f, N-hydroxy-4-((quinolin-3-ylmethyl)amino)benzamide]: 9.72 ± 0.73 µM.
